For data set [1], the target named is T1, UDP-glucuronosyltransferase 2B7 (Homo sapiens, UniProt P16662).
T1 sequence (P16662 whole entry): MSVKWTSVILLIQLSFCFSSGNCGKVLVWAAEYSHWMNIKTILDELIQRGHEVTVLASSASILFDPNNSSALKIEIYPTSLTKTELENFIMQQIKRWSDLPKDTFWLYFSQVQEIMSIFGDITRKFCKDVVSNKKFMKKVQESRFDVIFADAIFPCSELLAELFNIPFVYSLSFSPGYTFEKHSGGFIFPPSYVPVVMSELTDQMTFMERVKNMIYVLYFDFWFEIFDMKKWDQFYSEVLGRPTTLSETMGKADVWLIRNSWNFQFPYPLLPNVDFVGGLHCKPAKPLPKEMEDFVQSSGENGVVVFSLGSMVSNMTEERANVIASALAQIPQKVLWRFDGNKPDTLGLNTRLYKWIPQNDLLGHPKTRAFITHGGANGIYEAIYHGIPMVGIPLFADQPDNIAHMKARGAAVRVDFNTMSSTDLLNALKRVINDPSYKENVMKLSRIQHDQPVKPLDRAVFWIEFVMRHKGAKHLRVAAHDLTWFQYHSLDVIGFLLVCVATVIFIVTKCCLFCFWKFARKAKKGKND
The experiment in a line: (§1) Inhibition of UGT2B7.

The next data set has as its target T2, UGT2B7 (Homo sapiens, UniProt P16662).
T2 sequence (P16662 whole entry): T1 sequence (P16662 whole entry)
The data set is described as §1. Particulars: human; read-out: Imax.

The target of data set [2] is T3, UDP-glucuronosyltransferase 2B17 (Homo sapiens, UniProt O75795).
T3 sequence (O75795 whole entry): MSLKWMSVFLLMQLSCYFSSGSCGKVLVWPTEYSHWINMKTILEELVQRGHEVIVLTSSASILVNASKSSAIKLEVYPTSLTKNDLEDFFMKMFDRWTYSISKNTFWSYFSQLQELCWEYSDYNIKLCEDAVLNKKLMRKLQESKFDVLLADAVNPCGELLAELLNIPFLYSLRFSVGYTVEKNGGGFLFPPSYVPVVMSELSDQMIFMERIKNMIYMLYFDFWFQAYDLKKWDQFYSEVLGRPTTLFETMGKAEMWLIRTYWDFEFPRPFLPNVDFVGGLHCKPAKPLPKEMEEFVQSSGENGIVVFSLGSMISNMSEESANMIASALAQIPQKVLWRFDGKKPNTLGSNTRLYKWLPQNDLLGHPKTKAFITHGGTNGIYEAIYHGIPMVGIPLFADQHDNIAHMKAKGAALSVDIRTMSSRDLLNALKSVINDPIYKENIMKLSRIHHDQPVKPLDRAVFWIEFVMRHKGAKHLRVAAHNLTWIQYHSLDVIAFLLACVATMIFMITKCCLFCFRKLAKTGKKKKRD
The experiment in a line: (§2) Inhibition of UGT2B17. A digest of the protocol:
(§3)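 IC50 against UGT2B17-catalyzed glucuronidation of scopoletin, using His-tagged enzyme from insect cells at 0.1 µg/µL. Scopoletin was 300 µM (its Km) with inhibitor at 10–1000 µM. For poorly soluble aliphatic alcohols, inhibitor was 5–100 µM and scopoletin 50 µM. Buffer was 5.0 mM phosphate pH 7.4 with MgCl2 and saccharic lactone. UDPGlcA 5.0 mM; 15 min at 37 °C. Scopoletin glucuronide was read by HPLC fluorescence and fitted to the two-parameter Hill equation.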

For another data set, the target named is T4, UGT2B17 (Homo sapiens, UniProt O75795).
T4 sequence (O75795 whole entry): T3 sequence (O75795 whole entry)
The data set is described as §2. The following applies: human; read-out: Imax. Put shortly:
as §3

Data set [3] has as its target T1, UDP-glucuronosyltransferase 2B7. The experiment in a line: Competitive inhibition of UGT2B7-catalyzed scopoletin glucuronidation. Type of data set: functional. Put shortly: (§4)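 Recombinant human UGT2B7 from baculovirus-infected insect cells, 0.1 µg/µL, in 5.0 mM phosphate (pH 7.4), 10 mM MgCl2 and 5.0 mM saccharic acid-1,4-lactone. Racemates were tested at three concentrations bracketing Kic estimated by Cheng-Prusoff. Scopoletin was 100–2000 µM. After 5 min preincubation at 37 °C, 5.0 mM UDPGlcA was added and the reaction ran 15 min. Glucuronide was read by HPLC fluorescence (ex 335/em 455 nm). Mechanism came from simultaneous nonlinear regression.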

Data set [4] has the same target. The experiment in a line: Non competitive inhibition of UGT2B7-catalyzed scopoletin glucuronidation. The format is functional. A digest of the protocol: as §4
The target in data set [5] is T3, UDP-glucuronosyltransferase 2B17. The data set is described as follows: Competitive inhibition of UGT2B17-catalyzed scopoletin glucuronidation. The format is functional. A digest of the protocol:
(§5)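 His-tagged human UGT2B17 expressed in insect cells, 0.1 µg/µL, in 5.0 mM phosphate (pH 7.4) with 10 mM MgCl2 and 5.0 mM saccharic acid-1,4-lactone. Initial velocities were taken at scopoletin 100, 250, 500, 1000 and 2000 µM, with racemic inhibitors at three levels bracketing Kic estimated by Cheng-Prusoff. UDPGlcA (5.0 mM final) started the reaction after 5 min preincubation at 37 °C; run 15 min. Scopoletin glucuronide was measured by HPLC fluorescence. Inhibition mechanism was fitted by simultaneous nonlinear regression.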

The target is the same in data set [6]. The data set is described as follows: Non competitive inhibition of UGT2B17-catalyzed scopoletin glucuronidation. The format is functional. Put shortly: as §5

Molecules are shown by their SMILES.

Usually IC50 stands for the midpoint of a concentration-inhibition curve. Lower therefore signals greater potency. Consider `O[C@@H]1CCOc2ccccc21`, for which the IC50 in data set [1] was 507 µM; in data set [2], 448 µM. For the same compound, the Emax was determined as 65.8% on UGT2B7 and 69.3% on UGT2B17.

With `Cc1ccc2c(c1)[C@@H](O)CC2`, the concentration for half-maximal inhibition (IC50) was found to be 540 µM in data set [1] and 728 µM in data set [2]. Besides, the Emax came out at 64.4% on UGT2B7 and 58.3% on UGT2B17.

For orientation: Ki means a dissociation constant, usually derived from enzyme kinetics or from competition with a known ligand. For the compound `Cc1ccc2c(c1)C(O)CC2` (racemic), the Ki in data set [3] came out at 301 µM; in data set [4], 624 µM; in data set [5], 427 µM; in data set [6], 1440 µM.

As for `Cc1cc(C)c2c(c1)[C@@H](O)CCC2`, the IC50 in data set [1] stood at 166 µM; in data set [2], 98 µM. Also, the Emax on UGT2B7 was 83.5%; at UGT2B17, 90.5%.

Turning to `Cc1ccc2c(c1)C(O)CCO2` (racemic), the Ki in data set [3] worked out at 113 µM; in data set [4], 258 µM; in data set [5] it was 201 µM; in data set [6], 608 µM.

As for `COc1ccc2c(c1)[C@H](O)CCC2` (racemic), the IC50 in data set [1] is 284 µM; in data set [2] it was 162 µM. The figures for the Emax at UGT2B7 and at UGT2B17 were 80.4% and 84.7%, respectively.

As for `O[C@H]1CCCc2ccccc21`, the IC50 in data set [1] amounted to 489 µM; in data set [2], 374 µM. The values for the Emax at UGT2B7 and on UGT2B17 were 67.8% and 76.1%, respectively.

As to `COc1cccc2c1CCC[C@H]2O` (racemic), the IC50 came to 366 µM in data set [1] and 112 µM in data set [2]. Moreover, the Emax on UGT2B7 stood at 76.5%; on UGT2B17, 88.9%.

With `Cc1cc(C)c2c(c1)[C@H](O)CCC2` (racemic), the IC50 in data set [1] came out at 158 µM; in data set [2], 144 µM. The Emax at UGT2B7 amounted to 85.7%; on UGT2B17, 87.8%.

Regarding `Cc1ccc2c(c1)[C@@H](O)CCO2` (racemic), the values for the IC50 in data set [1] and in data set [2] were 182 µM and 325 µM, respectively. The Emax at UGT2B7 came out at 85%; on UGT2B17 it was 75.3%.

In the case of `Cc1ccc2c(c1)[C@H](O)CCO2`, the figures for the IC50 in data set [1] and in data set [2] were 225 µM and 365 µM, respectively. The Emax at UGT2B7 came out at 83.5%; at UGT2B17 it was 72.6%.

With `COc1cccc2c1CCC[C@@H]2O`, the IC50 in data set [1] was 301 µM; in data set [2], 132 µM. Besides, the Emax at UGT2B7 stood at 80.2%; on UGT2B17, 89.1%.

Take `O=[N+]([O-])c1ccc2c(c1)[C@@H](O)CCC2`: the concentration for half-maximal inhibition (IC50) in data set [1] was determined as 651 µM; in data set [2] it was 305 µM. For the same compound, the results for the Emax on UGT2B7 and on UGT2B17 were 62.5% and 77.4%, respectively.

Regarding `O[C@@H]1CCc2ccccc21`, the IC50 in data set [1] was determined as 275 µM; in data set [2] it was 517 µM. Also, the Emax at UGT2B7 amounted to 77.1%; at UGT2B17 it was 65.3%.

With `Cc1ccc2c(c1)[C@H](O)CC2` (racemic), the IC50 in data set [1] amounted to 394 µM; in data set [2], 489 µM. In addition, the Emax on UGT2B7 stood at 71.2%; on UGT2B17, 69.6%.

With `Cc1cc(C)c2c(c1)C(O)CCC2` (racemic), the Ki came to 101 µM in data set [3], 192 µM in data set [4], 57.8 µM in data set [5] and 190 µM in data set [6].

As for `O[C@H]1CCOc2ccccc21` (racemic), the IC50 in data set [1] is 518 µM; in data set [2] it was 319 µM. For the same compound, the results for the Emax on UGT2B7 and at UGT2B17 were 68.7% and 74.8%, respectively.

With `C[C@@H](O)c1ccc2ccccc2c1`, inhibition in data set [2] was half-maximal at 578 µM (IC50). In addition, the Emax on UGT2B17 amounted to 16.7%.

As for `C[C@H](O)c1c2ccccc2cc2ccccc12` (racemic), the figures for the IC50 in data set [1] and in data set [2] were 532 µM and 606 µM, respectively. Moreover, the Emax was found to be 17.7% at UGT2B7 and 11.1% on UGT2B17.

For the compound `C[C@@H](O)c1cccc2ccccc12`, the IC50 in data set [1] amounted to 130 µM; in data set [2] it was 389 µM. In addition, the Emax on UGT2B7 was determined as 41.9%; on UGT2B17, 18.9%.

For the compound `C[C@H](O)c1cccc2ccccc12` (racemic), the IC50 was determined as 214 µM in data set [1] and 537 µM in data set [2]. Further, the values for the Emax at UGT2B7 and at UGT2B17 were 31.8% and 14.3%, respectively.

In the case of `COc1ccc2c(c1)[C@@H](O)CCC2`, the IC50 in data set [1] was 351 µM; in data set [2] it was 216 µM. Moreover, the Emax on UGT2B7 turned out to be 77.2%; on UGT2B17 it was 80.4%.

For `O[C@@H]1CCCc2ccccc21`, the IC50 in data set [1] is 337 µM; in data set [2], 242 µM. The Emax at UGT2B7 was found to be 73.6%; at UGT2B17, 78.8%.

For `C[C@@H](O)c1c2ccccc2cc2ccccc12`, the figures for the IC50 in data set [1] and in data set [2] were 344 µM and 703 µM, respectively. Also, the Emax at UGT2B7 amounted to 19.8%; on UGT2B17 it was 13.1%.

With `Cc1cccc2c1CC[C@H]2O` (racemic), the IC50 was 317 µM in data set [1] and 682 µM in data set [2]. The Emax was found to be 76% at UGT2B7 and 60.1% on UGT2B17.

Consider `O=[N+]([O-])c1ccc2c(c1)[C@H](O)CCC2` (racemic), for which the figures for the IC50 in data set [1] and in data set [2] were 599 µM and 217 µM, respectively. Moreover, the Emax on UGT2B7 worked out at 61.9%; on UGT2B17 it was 83.5%.

As for `Cc1cccc2c1CC[C@@H]2O`, the IC50 in data set [1] was found to be 179 µM; in data set [2] it was 608 µM. Further, the Emax at UGT2B7 came to 86.4%; on UGT2B17, 61.7%.

Take `O[C@H]1CCc2ccccc21`: the IC50 in data set [1] stood at 513 µM; in data set [2] it was 545 µM. Further, the Emax on UGT2B7 was 67.3%; at UGT2B17 it was 63.4%.

As to `C[C@H](O)c1ccc2ccccc2c1` (racemic), in data set [2], half-maximal inhibition (IC50) required 657 µM. The Emax on UGT2B17 was 9.12%.
